Assay [1] concerns the target Metabotropic glutamate receptor 3 (Rattus norvegicus) (UniProt P31422). Kind of assay: Antagonistic activity against Glutamate receptor in rat spinal cord at concentration of 0.5 uM. The assay is classed as functional, tissue-based. The method in brief:
(§1)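 Neonatal rat spinal cord, hemisected sagittally, superfused at 1 mL/min with oxygenated Krebs-Henseleit medium containing 0.5% urethane at room temperature. Agonists were given in 2-mL doses in the superfusate. Antagonist was superfused continuously for at least 15 min before agonist retesting. Read-out was ventral root depolarization (DC potential, ventral root vs cord body), measured as amplitude and area of response.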

Assay [2] shares this target. Kind of assay: Antagonistic activity against Glutamate receptor in rat spinal cord at concentration of 1.0 uM. The assay is classed as functional, tissue-based. The method in brief: as §1
Assay [3] has the same target. Kind of assay: Antagonistic activity against Glutamate receptor in rat spinal cord at concentration of 10.0 uM. Type of assay: functional, tissue-based. The essentials:
as §1

The target is the same in assay [4]. Kind of assay: Antagonistic activity against Glutamate receptor in rat spinal cord at concentration of 5.0 uM. The assay is classed as functional, tissue-based. The method in brief:
as §1

The target is the same in assay [5]. Kind of assay: Antagonistic activity against Glutamate receptor in rat spinal cord at concentration of 50.0 uM. Type of assay: functional, tissue-based. The method in brief:
as §1

In assay [6] the target is Substance-P receptor (Cavia porcellus) (UniProt P30547). The experiment in a line: Antagonistic activity against Substance P receptor in guinea pig ileum at concentration of 0.5 uM. Type of assay: functional, tissue-based. The method in brief:
(§2)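 Distal ileum from Dunkin-Hartley guinea pigs (300-350 g, both sexes), held in a 5-mL bath of Krebs solution at 37 °C gassed with 95% O2/5% CO2. Agonist dose-response curves ran on a 3-min cycle with 1-min contact, then washout. Dose ratio = agonist EC50 with antagonist / EC50 alone. At least two preparations per compound; ratios below two were taken as insignificant.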

Assay [7] shares this target. Kind of assay: Antagonistic activity against Substance P receptor in guinea pig ileum at concentration of 1.0 uM. The assay is classed as functional, tissue-based. The essentials:
as §2

The target is the same in assay [8]. Kind of assay: (§3) Antagonistic activity against Substance P receptor in guinea pig ileum at concentration of 10.0 uM. Type of assay: functional, tissue-based. The essentials: as §2
Assay [9] has the same target. Kind of assay: (§4) Antagonistic activity against Substance P receptor in guinea pig ileum at concentration of 5.0 uM. Type of assay: functional, tissue-based. The essentials:
as §2

The target is the same in assay [10]. Described as §3. Type of assay: functional, tissue-based. The method in brief:
as §2
The source holds these as a separate data set.

For assay [11] the target is unchanged. Kind of assay: Antagonistic activity against Substance P(6-11) receptor in guinea pig ileum at concentration of 0.5 uM. Type of assay: functional, tissue-based. The essentials:
as §2

Assay [12] has the same target. The experiment in a line: Antagonistic activity against Substance P(6-11) receptor in guinea pig ileum at concentration of 1.0 uM. The assay is classed as functional, tissue-based. The essentials: as §2
Assay [13] has the same target. The assay is described as §4. The assay is classed as functional, tissue-based. The essentials: as §2
The source holds these as a separate data set.

Assay [14] concerns the target Metabotropic glutamate receptor 3 (Rattus norvegicus) (UniProt P31422). The experiment in a line: Antagonistic activity against Glutamate receptor in rat spinal cord at concentration of 20 uM. The assay is classed as functional, tissue-based. The essentials: as §1
For assay [15], the target named is Substance-P receptor (Cavia porcellus) (UniProt P30547). The experiment in a line: In vitro inhibition of substance P (6-11) hexapeptide induced contractions of the guinea pig ileum at 5 uM. The assay is classed as tissue-based. The method in brief: (§5)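 Agonist (SP or SP(6-11)-hexapeptide) dose-response curves on a 3-min cycle with 1-min contact, then washout. Dose ratio = agonist EC50 with antagonist / EC50 alone. At least two preparations per compound; ratios below 2 taken as insignificant.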

The target is the same in assay [16]. Kind of assay: Antagonistic activity against Substance P receptor in guinea pig ileum at concentration of 1 uM. The assay is classed as functional, tissue-based. The method in brief:
as §2

For assay [17] the target is unchanged. Kind of assay: In vitro inhibition of substance P induced contractions of the guinea pig ileum at 5 uM. Type of assay: tissue-based. The essentials: as §5
Assay [18] has the same target. Kind of assay: Antagonistic activity against Substance P(6-11) receptor in guinea pig ileum at concentration of 1 uM. Type of assay: functional, tissue-based. The method in brief:
as §2

The target in assay [19] is Substance-P receptor (Rattus norvegicus) (UniProt P14600). Kind of assay: Antagonistic activity against Substance P receptor in rat spinal cord at concentration of 20 uM.
The target is the same in assay [20]. Kind of assay: Antagonistic activity against Substance P(6-11) receptor in rat spinal cord at concentration of 20 uM.
Assay [21] has as its target Metabotropic glutamate receptor 3 (Rattus norvegicus) (UniProt P31422). The experiment in a line: Antagonistic activity against Glutamate receptor in rat spinal cord at concentration of 10 uM. The assay is classed as functional, tissue-based. The method in brief:
as §1

Assay [22] shares this target. Kind of assay: Antagonistic activity against Glutamate receptor in rat spinal cord at concentration of 25 uM. The assay is classed as functional, tissue-based. The method in brief:
as §1

The target in assay [23] is Substance-P receptor (Cavia porcellus) (UniProt P30547). The experiment in a line: In vitro inhibition of substance P induced contractions of the guinea pig ileum at 10 uM. The assay is classed as tissue-based. The essentials:
as §5

Assay [24] deals with Substance-P receptor (Rattus norvegicus) (UniProt P14600). Kind of assay: Antagonistic activity against Substance P receptor in rat spinal cord at concentration of 10 uM.
For assay [25] the target is unchanged. Kind of assay: Antagonistic activity against Substance P receptor in rat spinal cord at concentration of 25 uM.
In assay [26] the test system is muscarinic acetylcholine receptor (Rattus norvegicus). Kind of assay: Antagonistic activity against Carbachol receptor in rat spinal cord at concentration of 10 uM.
Assay [27] shares this test system. The experiment in a line: Antagonistic activity against Carbachol receptor in rat spinal cord at concentration of 50 uM.
Assay [28] concerns the target Substance-P receptor (Rattus norvegicus) (UniProt P14600). Kind of assay: Antagonistic activity against Substance P(6-11) receptor in rat spinal cord at concentration of 10 uM.
Assay [29] shares this target. Kind of assay: Antagonistic activity against Substance P(6-11) receptor in rat spinal cord at concentration of 25 uM.
The target is the same in assay [30]. Kind of assay: Antagonistic activity against Substance P(6-11) receptor in rat spinal cord at concentration of 50 uM.
In assay [31] the target is Metabotropic glutamate receptor 3 (Rattus norvegicus) (UniProt P31422). Kind of assay: Antagonistic activity against Glutamate receptor in rat spinal cord at concentration of 50 uM. Type of assay: functional, tissue-based. The essentials:
as §1

The target of a further assay is Substance-P receptor (Rattus norvegicus, UniProt P14600). The experiment in a line: Histamine releasing activity of Substance P from isolated rat peritoneal mast cells. The assay is classed as functional. The method in brief: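 Histamine release from isolated rat peritoneal mast cells, method of Fretwell et al. Dose-response curves were built over a range of concentrations, and EC50 values were calculated from the curves.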

In assay [32] the target is Substance-P receptor (Rattus norvegicus) (UniProt P14600). The experiment in a line: Antagonistic activity against Substance P receptor in rat spinal cord at concentration of 50 uM.
The target in assay [33] is Metabotropic glutamate receptor 3 (Rattus norvegicus) (UniProt P31422). Kind of assay: Antagonistic activity against Glutamate receptor in rat spinal cord at concentration of 5 uM. The assay is classed as functional, tissue-based. The method in brief:
as §1

Assay [34] concerns the target Substance-P receptor (Cavia porcellus) (UniProt P30547). Kind of assay: In vitro inhibition of substance P (6-11) hexapeptide induced contractions of the guinea pig ileum at 10 uM. Type of assay: tissue-based. The essentials:
as §5

Sequence of Substance-P receptor (Cavia porcellus) (P30547 whole entry): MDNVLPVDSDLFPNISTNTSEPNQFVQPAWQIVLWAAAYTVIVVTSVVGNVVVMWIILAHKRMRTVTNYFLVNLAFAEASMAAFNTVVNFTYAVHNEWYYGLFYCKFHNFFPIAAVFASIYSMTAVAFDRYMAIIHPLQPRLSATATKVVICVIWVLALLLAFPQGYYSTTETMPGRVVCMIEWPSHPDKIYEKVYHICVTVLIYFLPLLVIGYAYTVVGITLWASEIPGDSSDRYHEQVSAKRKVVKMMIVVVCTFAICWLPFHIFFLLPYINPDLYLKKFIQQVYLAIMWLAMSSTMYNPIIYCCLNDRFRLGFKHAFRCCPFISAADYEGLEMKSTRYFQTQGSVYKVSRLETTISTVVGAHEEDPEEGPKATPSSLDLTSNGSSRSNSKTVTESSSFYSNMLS
Sequence of Metabotropic glutamate receptor 3 (Rattus norvegicus) (P31422 23-879 limits assumed): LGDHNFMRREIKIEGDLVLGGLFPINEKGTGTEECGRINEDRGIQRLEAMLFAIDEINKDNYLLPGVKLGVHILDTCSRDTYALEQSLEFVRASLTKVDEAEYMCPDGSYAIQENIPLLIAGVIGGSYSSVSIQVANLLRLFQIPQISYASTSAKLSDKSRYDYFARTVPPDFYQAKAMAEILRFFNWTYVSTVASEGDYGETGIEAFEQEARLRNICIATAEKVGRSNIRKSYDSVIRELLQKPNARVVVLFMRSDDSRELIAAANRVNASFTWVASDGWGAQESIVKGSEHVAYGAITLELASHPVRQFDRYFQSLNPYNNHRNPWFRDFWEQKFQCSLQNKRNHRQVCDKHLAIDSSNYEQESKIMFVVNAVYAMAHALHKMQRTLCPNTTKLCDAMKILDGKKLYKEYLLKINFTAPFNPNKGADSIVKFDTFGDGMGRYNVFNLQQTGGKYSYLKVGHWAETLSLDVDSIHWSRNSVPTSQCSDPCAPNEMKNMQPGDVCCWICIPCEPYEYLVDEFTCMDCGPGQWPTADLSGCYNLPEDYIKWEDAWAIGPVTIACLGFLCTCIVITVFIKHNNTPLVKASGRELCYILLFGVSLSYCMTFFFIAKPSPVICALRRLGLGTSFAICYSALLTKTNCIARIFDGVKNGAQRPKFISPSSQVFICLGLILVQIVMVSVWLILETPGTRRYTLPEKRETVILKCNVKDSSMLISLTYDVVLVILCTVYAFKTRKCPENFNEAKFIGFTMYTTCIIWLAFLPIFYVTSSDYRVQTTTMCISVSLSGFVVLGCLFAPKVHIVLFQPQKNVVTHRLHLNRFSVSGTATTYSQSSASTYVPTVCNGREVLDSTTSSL
Sequence of Substance-P receptor (Rattus norvegicus) (P14600 whole entry, looked up): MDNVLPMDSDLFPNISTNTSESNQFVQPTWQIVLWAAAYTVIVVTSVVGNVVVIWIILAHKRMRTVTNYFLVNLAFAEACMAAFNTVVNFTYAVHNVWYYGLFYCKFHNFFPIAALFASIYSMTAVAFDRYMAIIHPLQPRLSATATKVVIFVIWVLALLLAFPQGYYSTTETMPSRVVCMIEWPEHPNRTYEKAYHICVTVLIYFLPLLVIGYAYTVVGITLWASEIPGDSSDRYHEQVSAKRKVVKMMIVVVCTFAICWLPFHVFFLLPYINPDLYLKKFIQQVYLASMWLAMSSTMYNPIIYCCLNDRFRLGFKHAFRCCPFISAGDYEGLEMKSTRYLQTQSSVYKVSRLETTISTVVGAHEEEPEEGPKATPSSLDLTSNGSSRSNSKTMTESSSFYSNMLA
Sequence of Substance-P receptor (P14600 whole entry): as the sequence (P14600 whole entry, looked up) above

`COC(=O)[C@@H](CCSC)NC(=O)[C@@H](CC(C)C)SCCNC(=O)[C@@H](Cc1ccccc1)NC(=O)[C@H](Cc1ccccc1)NC(=O)[C@H](CCC(N)=O)NC(=O)[C@H](CCC(N)=O)NC(=O)[C@H]1CCCN1C(=O)[C@H](CCCCNC(=O)OCc1ccccc1)NC(=O)[C@H]1CCCN1C(=O)[C@H](CCCN=C(N)N)NC(=O)OCc1ccccc1`: the Change in amplitude response in [1] was -7%; in assay [2], -12%; in assay [3], -31%; in [4] it was -23%; in assay [5] it was -25%. Besides, the Activity came to 2.4 dose ratio in assay [6]; 3.4 dose ratio in [7]; 52 dose ratio in assay [8]; 38 dose ratio in assay [9]; 52 dose ratio in assay [10]; 4.2 dose ratio in [11]. For the same compound, the Activity turned out to be 20.1 dose ratio in [12] and 38 dose ratio in assay [13].

As to `COC(=O)[C@H](CCSC)NC(=O)[C@H](CC(C)C)NC(=O)[C@@H](Cc1c[nH]c2ccccc12)NC(=O)[C@H](Cc1ccccc1)NC(=O)[C@@H](Cc1ccccc1)NC(=O)[C@H](CCCN=C(N)N)NC(=O)[C@H](CC(N)=O)NC(=O)[C@@H]1CCCN1C(=O)[C@H](CCCCNC(=O)OCc1ccccc1)NC(=O)[C@@H]1CCCN1C(=O)[C@H](CCCN=C(N)N)NC(=O)OC(C)(C)C`, the Change in amplitude response in assay [14] is -9%; in assay [19] it was 17%; in assay [20], -85%. Also, the Activity in [15] came to 5.1 dose ratio; in assay [16] it was 3.1 dose ratio; in [17], 2.8 dose ratio; in assay [18], 3.1 dose ratio.

Consider `COC(=O)[C@@H](CCSC)NC(=O)[C@H](CC(C)C)NC(=O)CNC(=O)[C@@H](Cc1c[nH]c2ccccc12)NC(=O)[C@@H](Cc1c[nH]c2ccccc12)NC(=O)[C@H](CCC(N)=O)NC(=O)[C@H](CCC(N)=O)NC(=O)[C@@H]1CCCN1C(=O)[C@H](CCCCNC(=O)OCc1ccccc1)NC(=O)[C@@H]1CCCN1C(=O)[C@H](CCCN=C(N)N)NC(=O)OCc1ccccc1`, for which the Change in amplitude response is -3% in assay [21]; -13% in [22]; 19% in [24]; 18% in assay [25]; -6% in assay [26]; -24% in [27]. Further, the values for the Change in amplitude response in [28], in [29] and in [30] were -33%, -77% and -75%, respectively. The same compound gave an Activity in [23] of 10.5 dose ratio.

In the case of `COC(=O)[C@H](CCSC)NC(=O)[C@H](CC(C)C)NC(=O)[C@@H](Cc1c[nH]c2ccccc12)NC(=O)[C@H](Cc1ccccc1)NC(=O)[C@@H](Cc1ccccc1)NC(=O)[C@H](CCCN=C(N)N)NC(=O)[C@H](CC(N)=O)NC(=O)OC(C)(C)C`, the Change in amplitude response in [21] is -3%; in [31], 11%; in assay [24] it was 15%; in assay [32], -17%; in assay [26], -26%; in [27] it was -40%. The Change in amplitude response in [28] is -56%; in assay [30], -79%. For the same compound, the IC50 against Substance-P receptor was found to be 500 µM. The Activity was 16 dose ratio in [15], less than 2 dose ratio in assay [16], 2.1 dose ratio in [17] and 4.4 dose ratio in assay [18].

Consider `COC(=O)[C@@H](CCSC)NC(=O)[C@H](CC(C)C)SCCNC(=O)[C@@H](Cc1ccccc1)NC(=O)[C@H](Cc1ccccc1)NC(=O)[C@H](CCC(N)=O)NC(=O)[C@H](CCC(N)=O)NC(=O)[C@H]1CCCN1C(=O)[C@H](CCCCNC(=O)OCc1ccccc1)NC(=O)[C@H]1CCCN1C(=O)[C@H](CCCN=C(N)N)NC(=O)OCc1ccccc1`, for which the Change in amplitude response is -5% in assay [31] and 5% in [33]. Further, the Activity amounted to 21.6 dose ratio in assay [15], 15.2 dose ratio in [23], 4.5 dose ratio in assay [17] and 49.3 dose ratio in assay [34].

Turning to `COC(=O)[C@@H](CCSC)NC(=O)[C@H](CC(C)C)N(C)C(=O)CN(C)C(=O)[C@H](Cc1ccccc1)NC(=O)[C@@H](Cc1ccccc1)NC(=O)[C@H](CCC(N)=O)NC(=O)[C@H](CCC(N)=O)NC(=O)C1CCCN1C(=O)[C@H](CCCCNC(=O)OCc1ccccc1)NC(=O)C1CCCN1C(=O)[C@H](CCCN=C(N)N)NC(=O)OCc1ccccc1` (stereo in doubt), the Change in amplitude response in assay [1] was 6%; in assay [2], 0%; in [3], -35%; in assay [4], 0%.

As to `COC(=O)[C@@H](CCSC)NC(=O)[C@H](CC(C)C)NC(=O)CN(C)C(=O)[C@H](Cc1ccccc1)NC(=O)[C@@H](Cc1ccccc1)NC(=O)[C@H](CCC(N)=O)NC(=O)[C@H](CCC(N)=O)NC(=O)C1CCCN1C(=O)[C@H](CCCCNC(=O)OCc1ccccc1)NC(=O)C1CCCN1C(=O)[C@H](CCCN=C(N)N)NC(=O)OCc1ccccc1` (stereo in doubt), the Change in amplitude response in assay [22] was -24%; in [31] it was -36%; in assay [33], -15%.

Take `COC(=O)[C@@H](CCSC)NC(=O)[C@H](CC(C)C)NC(=O)CN(C)C(=O)[C@H](Cc1ccccc1)NC(=O)[C@@H](Cc1ccccc1)NC(=O)[C@H](CCC(N)=O)NC(=O)[C@H](CCC(N)=O)NC(=O)C1CCCN1C(=O)OC(C)(C)C` (stereo in doubt): the Change in amplitude response in [31] was -4%; in assay [25], 7%; in [32], -12%; in [29], -29%; in [30], -57%. Moreover, the Activity in assay [15], in assay [23], in [17] and in [34] was less than 2 dose ratio throughout.

A word on the IC50: it is the point on the concentration scale where inhibition reaches its midpoint.

For the origin of these results see ChEMBL document CHEMBL1123302, “Antagonists of substance P. Further modifications of substance P antagonists obtained by replacing either positions 7, 9 or 7, 8 and 11 of SP with D-amino acid residues” (J Med Chem, 1986).
